# UCH37 inh: inhibitors of human UCH37 deubiquitinase, primary screen, biochemical, Ub-AMC cleavage, fluorescence | Ubiquitin carboxyl-terminal hydrolase isozyme L5 (Homo sapiens), Q9Y5K5 | purified proteasome/UCH37 | inhibition, % (concentration not given with the values) | actives 0.33% (n = 330,000);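 active = mean inhibition over replicate wells above about 20%, limit read from the data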;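 note: 0% = compound-free wells with enzyme and 100% = wells lacking proteasome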
#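 Assay system: Proteasome-bound UCH37. Buffer or medium: pH 7.4 Tris-HCl (50 mM) with ovalbumin, ATP-MgCl2, DTT. Incubation: 30 min preincubation with enzyme, 25 min cleavage at room temperature. Measured by: fluorescence, ex 355 nm, em 460 nm. Read-out basis: percent inhibition. Control set: wells without proteasome as full block, compound-free enzyme plus substrate as uninhibited.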
# pPAFAH FP inh: pPAFAH enzyme inhibitors, primary screen, biochemical, fluorescence polarization, human; recombinant pPAFAH, FP-rhodamine probe fluorescence polarization; Platelet-activating factor acetylhydrolase (Homo sapiens), Q13093; actives 1.5% (n = 330,000); inhibition, % at 3.39 µM;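 active = inhibition above the mean inhibition across the screen plus 3 SD, cut at about 25% in these data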;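 note: inhibitors block binding of the rhodamine activity-based probe so polarization drops; 0% = enzyme with DMSO and 100% = wells lacking pPAFAH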
# PAFAH2 inh: PAFAH2 enzyme inhibitors, primary screen, biochemical, fluorescence polarization, human | Platelet-activating factor acetylhydrolase 2, cytoplasmic (Homo sapiens), Q99487 | recombinant PAFAH2, FP-rhodamine activity probe | inhibition, % at 3.39 µM | actives 0.99% (n = 340,000);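 active = inhibition above the mean over all tested compounds plus 3 SD, cut at about 30% in these data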;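 note: inhibitors block probe labeling of enzyme so polarization drops; 0% = enzyme with DMSO and 100% = wells lacking PAFAH2 protein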
# NR3A LBD binder: binders of NR3A ligand-binding domain, primary screen, biophysical, differential scanning fluorimetry, uHTS; Glutamate receptor ionotropic, NMDA 3A (GRIN3A) ligand-binding domain; NR3A LBD differential scanning fluorimetry, Tm shift; 0% = protein alone, 100% = glycine-bound protein; Tm shift relative to glycine control, % at 25 µM; actives 2.5% (n = 340,000); AID 1259313, 2017;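 active = melting temperature shift of at least 10% of the positive control shift, at one fixed dose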
# PAFAH1B3 FP inh: PAFAH1B3 enzyme inhibitors, primary screen, biochemical, fluorescence polarization, human | Platelet-activating factor acetylhydrolase IB subunit alpha1 (Homo sapiens), Q15102 | recombinant PAFAH1B3, FP-rhodamine probe | inhibition, % at 3.39 µM | actives 0.28% (n = 340,000) | AID 492972, 2010;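 active = inhibition above the screen-wide average of all tested compounds plus 3 SD, cut at about 25% in these data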;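 note: 0% = enzyme with DMSO only and 100% = wells lacking PAFAH1B3 protein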
# Target sequence (Q15102 whole entry, looked up): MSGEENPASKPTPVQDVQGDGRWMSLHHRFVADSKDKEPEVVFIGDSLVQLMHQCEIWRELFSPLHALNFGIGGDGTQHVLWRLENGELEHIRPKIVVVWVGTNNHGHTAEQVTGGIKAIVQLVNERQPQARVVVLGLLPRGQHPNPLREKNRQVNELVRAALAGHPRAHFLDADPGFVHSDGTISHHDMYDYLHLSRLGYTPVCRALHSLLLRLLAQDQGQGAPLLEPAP
# PAFAH1B2 inh: PAFAH1B2 enzyme inhibitors, primary screen, biochemical, fluorescence polarization, human | inhibition, % at 3.39 µM | AID 492953, 2010 | recombinant PAFAH1B2, FP-rhodamine activity probe | actives 1.2% (n = 340,000);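 active = inhibition above the mean of all tested compounds plus 3 SD, cut at about 24% in these data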;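 note: 0% = enzyme with DMSO and 100% = wells lacking PAFAH1B2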
# Target sequence (P68402 whole entry, looked up): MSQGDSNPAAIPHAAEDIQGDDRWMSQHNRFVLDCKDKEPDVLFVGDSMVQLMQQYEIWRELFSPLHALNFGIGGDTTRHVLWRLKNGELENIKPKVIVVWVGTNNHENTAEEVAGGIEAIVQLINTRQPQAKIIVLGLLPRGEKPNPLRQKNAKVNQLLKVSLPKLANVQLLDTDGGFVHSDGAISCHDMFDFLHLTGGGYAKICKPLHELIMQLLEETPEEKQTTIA
# Numbers without * were called inactive; nt = no result given; ! = a repeat was not active. The list is not random: actives were taken first. Their share in the collection is about 4.8%.
SMILES,UCH37 inh,pPAFAH FP inh,PAFAH2 inh,NR3A LBD binder,PAFAH1B3 FP inh,PAFAH1B2 inh
O=[N+]([O-])c1ccccc1C=Nn1c(C(F)(F)F)n[nH]c1=S,3.7,nt,nt,nt,nt,nt
Cc1nc2cc(NC(=O)c3ccc(Br)s3)ccc2s1,-27.6,-7.8,0.0,24.8*,0.5,-2.7
CCCCN1C(=O)/C(=C2/Sc3ccccc3N2C)SC1=Nc1ncn[nH]1,-48.2,nt,nt,nt,nt,nt
COc1ccc(N2CCN(S(=O)(=O)CCNC(=O)C3CCCCC3)CC2)cc1,-0.1,4.1,-2.8,0.1,4.7,0.1
Cc1ccc(C(=O)Nc2ncc(Cc3ccc(F)cc3)s2)o1,-0.7,2.2,6.4,-0.3,1.8,28.2*
C=C(C)CSc1nncn1N=Cc1ccc(OC)cc1,2.1,nt,nt,nt,nt,nt
O=C1C(Cl)=C(NCCc2ccccc2)C(=O)N1CCc1ccccc1,-49.9,-6.5,0.1,-9.9,-0.1,1.7
CCOc1cc(/C=C2/C(=O)ON=C2C)cc(Br)c1O,4.1,-0.2,4.0,20.7*,5.9,-2.0
O=C(Nc1ccc(-c2csc(Nc3ccccc3)n2)cc1)c1cccc(C(F)(F)F)c1,3.1,0.1,-6.4,25.9*,16.1,5.1
Cc1cc(=O)oc2c1ccc1oc(C(=NO)c3ccccc3)c(C)c12,-2.8,nt,nt,nt,nt,nt
CC(=O)Nc1ccc(NC(=O)c2ccc(-c3ccc([N+](=O)[O-])cc3)o2)cc1,7.3,-1.0,-3.7,12.0*,6.1,-2.2
O=C(Nc1cccc(Cl)c1)Nc1ccc(Br)cc1F,2.9,-9.3,-8.3,21.1*,-8.2,-8.6
O=C(COC(=O)c1ccc(Cl)c([N+](=O)[O-])c1)Nc1ccccc1OC(F)F,4.6,31.9*,25.7,-7.9,-1.0,-0.1
CSc1cccc(NC(=O)/C=C/c2ccco2)c1,0.4,25.1*,-0.4,-6.0,-4.2,-1.5
CCc1ccc(S(=O)(=O)N=C2C=C(Sc3ncn[nH]3)C(=O)c3ccccc32)cc1,79.8*,nt,nt,nt,nt,nt
O=C(OCc1ccccc1Cl)c1cccnc1Cl,0.7,10.0,0.3,-1.6,-0.5,3.6
Cc1cccc(N2C(=O)CSC2=NNC(=O)c2cccnc2)c1C,-1.1,nt,nt,nt,nt,nt
CN1C(=O)N(C)C2(c3ccccc3)Nn3c(sc(=Cc4ccco4)c3=O)=NC12c1ccccc1 (centres undefined),0.1,nt,nt,nt,nt,nt
O=c1c2ccccc2c(/C=N/c2ncn[nH]2)c(O)n1Cc1ccccc1,5.4,3.9,2.5,14.7*!,6.1,3.6
Cc1cc(C(F)(F)F)nn1CC(=O)N(C)c1ccccc1,0.0,2.3,3.1,-0.1,8.3,5.1
O=C(COC(=O)/C=C/c1ccc(Cl)c(Cl)c1)NC1CC1,2.8,6.4,17.0,-3.6,7.3,8.9
CCCN(CCC)c1ccc(C=NNC(=O)CN2CCOCC2)cc1,-236.5,nt,nt,nt,nt,nt
CC1=NN(c2ccccc2)C(=O)/C1=C/c1ccc(-c2ccc(C)c(C(=O)O)c2)o1,nt,9.8,nt,10.5*,nt,nt
CC1CC(=NNC(=O)CCc2ccc(S(=O)(=O)N3CCOCC3)cc2)CC(C)(C)C1 (centres undefined),0.9,nt,nt,nt,nt,nt
O=C(Nc1ccc(NC(=O)c2ccccc2F)cc1)c1cccs1,-7.3,5.7,-5.1,22.2*,-0.2,6.5
SMILES,UCH37 inh,pPAFAH FP inh,PAFAH2 inh,NR3A LBD binder,PAFAH1B3 FP inh,PAFAH1B2 inh
O=[N+]([O-])c1ccc2cn[nH]c2c1,2.4,3.7,2.9,14.3*,0.8,-1.2
CCN(CC)S(=O)(=O)c1ccc(/C=C/C(=O)OCC(=O)NCc2ccco2)cc1,1.2,30.0*,74.8*,-0.9,-5.8,8.7
Cc1cccc2cc(C=NNC(=O)[C@H]3C[C@@H]3c3ccccc3)c(Cl)nc12,-11.9,nt,nt,nt,nt,nt
COc1ccccc1NC(=O)COc1ccc(CO)cc1Cl,2.1,-12.0,-1.3,11.0*,8.8,-0.8
Cc1cc(-c2nc3cccnc3s2)ccc1NS(=O)(=O)c1cccs1,-422.4,32.7*,5.3,-6.2,1.7,7.9
Cc1cc([N+](=O)[O-])nn1Cc1ccc(C(=O)N/N=C/c2ccc(O)cc2O)cc1,nt,28.6*,-13.1,9.9,14.8,4.7
Cc1ccc(C(=O)OCC(=O)c2c(N)n(C)c(=O)n(C)c2=O)cc1S(=O)(=O)N1CCCCC1,2.2,-4.8,7.2,10.2*,1.5,6.0
COc1ccc(NC(=S)Nc2ccc3nccnc3c2)cc1,7.6,5.5,-3.4,0.6,2.1,5.8
COc1cccc(NC(=O)CC(C)=NNC(=O)C2CCCCC2)c1,2.2,nt,nt,nt,nt,nt
O=C(NCc1ccco1)C1CC(c2ccc(C(F)(F)F)cc2)=NO1 (centres undefined),27.2*,7.3,-5.2,-2.3,2.4,-6.9
O=C1OC2(c3ccccc31)c1ccccc1-c1ccccc12,1.3,nt,4.9,-0.2,5.7,6.9
O=C(Cc1ccc(Cl)cc1)NN=Cc1ccncc1,-0.3,nt,nt,nt,nt,nt
COc1ccc(O)c(/C=N/NC(=S)NCCc2ccccc2)c1,nt,6.8,26.8,36.1*,15.4,8.7
Cn1c(NC(=O)/C=C/c2ccc(Cl)c(Cl)c2)cc(=O)n(C)c1=O,nt,2.1,-5.6,15.5*,2.1,-0.3
Cc1cc(C)nc(SCC(=O)NN=Cc2cccnc2)n1,1.0,nt,nt,nt,nt,nt
CCOC(=O)c1cc(-c2cccc([N+](=O)[O-])c2)n[nH]1,3.6,-4.6,4.0,33.3*,1.0,-2.8
O=C(COC(=O)c1ccc(F)cc1)NC1CC1,0.8,0.6,21.8,-0.9,7.8,3.5
COc1ccc(C(C)=NNC(=S)NCc2ccco2)cc1,6.0,nt,nt,nt,nt,nt
CCC(=NCCc1c(C)[nH]c2ccccc12)C1=C(O)CC(c2ccccc2)CC1=O (centres undefined),2.8,2.1,-1.6,16.4*,2.6,-0.1
CCCC(=O)Nc1ccc(-c2nc3cc(C)ccc3o2)cc1,-37.5,-4.5,2.4,14.2*,3.7,1.4
NC(=O)c1ccc(NC(=O)COC(=O)CCCc2c[nH]c3ccccc23)cc1,1.7,7.7,8.7,10.3*,-0.3,13.6
COc1ccc(-n2cnc(=S)[nH]c2=S)cc1,1.8,nt,-1.9,17.7*,3.6,-1.8
Cc1nn(-c2ccccc2)c(C)c1/C=N/NC(=O)CSc1nnc(SCc2cccc3ccccc23)s1,nt,-10.6,-24.8,15.7*,-20.5,-12.5
CCCCn1c(=O)c(C(=O)NN=Cc2ccc(F)cc2)c(O)c2ccccc21,-2.8,nt,nt,nt,nt,nt
O=C1C(=O)N(CCCN2CCOCC2)C(c2ccc(F)cc2)/C1=C(/O)c1ccccc1 (centres undefined),23.1*,4.8,0.8,0.3,-0.9,4.0
COc1ccc(-c2cn3c(C)c(C(=O)Nc4cccc(NC(C)=O)c4)sc3n2)cc1,1.5,-3.7,-0.1,13.2*,-1.8,4.8
